Here are results for three molecules from publication PMC6609548 (British Journal of Pharmacology, 2019).

The target of one experiment is T1, α2 glycine receptors (Homo sapiens, UniProt P23416).
T1 sequence (P23416 28-452): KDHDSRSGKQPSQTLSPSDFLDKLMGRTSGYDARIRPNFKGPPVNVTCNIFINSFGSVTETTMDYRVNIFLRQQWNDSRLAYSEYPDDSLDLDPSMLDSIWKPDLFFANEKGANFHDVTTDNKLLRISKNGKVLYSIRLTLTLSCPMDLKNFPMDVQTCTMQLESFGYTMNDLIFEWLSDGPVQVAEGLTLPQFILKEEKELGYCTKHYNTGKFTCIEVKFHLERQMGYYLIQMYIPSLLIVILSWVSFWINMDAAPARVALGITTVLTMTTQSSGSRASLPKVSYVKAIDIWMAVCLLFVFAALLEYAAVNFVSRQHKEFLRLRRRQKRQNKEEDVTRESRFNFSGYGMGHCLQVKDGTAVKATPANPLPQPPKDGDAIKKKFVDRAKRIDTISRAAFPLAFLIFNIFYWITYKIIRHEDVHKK
The experiment in a line: Whole-cell patch-clamp on CHO cells expressing α2 glycine receptors. It is filed as cell-based. The note with it: 50 μM, glycine 30 μM, Vh −30 mV, n = 10. A digest of the protocol:
(§1)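 CHO-K1 cells were transfected (Lipofectamine) with receptor subunit cDNA plus GFP; fluorescent cells were recorded whole-cell 24–72 hr later at 20–25°C. External HEPES-buffered saline at pH 7.4; KCl-based pipette solution at pH 7.3. Agonist and test compound were co-applied by a fast three-tube system at Vh −30/+30 mV or on a −60 to +60 mV ramp. UV came from a 365 nm LED (0.6 mW·mm−2). Cells with input resistance <150 MOhm or >30% run-down were excluded.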

Another experiment deals with α1/β2/γ2 GABAA receptors (Homo sapiens, UniProt P14867+P18507+P47870). The experiment in a line: Whole-cell patch-clamp on CHO cells expressing heteromeric GABAA receptors. It is filed as cell-based. The note with it: for decrease of currents induced by GABA (ramp protocol): 50 μM Azo-NZ1, 5 μM GABA, n = 5; for decrease of currents induced by GABA (ramp protocol) / decrease of amplitude of GABA-induced currents: visible light; for decrease of amplitude of GABA-induced currents: 70 μM Azo-NZ1, 5 μM GABA.

Another experiment concerns the target ρ1 GABAC receptors (Homo sapiens, UniProt P24046). As to the kind of experiment: Whole-cell patch-clamp on CHO cells expressing homomeric ρ1 GABAC receptors. The class given is cell-based. The note with it: visible and UV light.
A further experiment concerns the target T2, 5‐HT3A receptors (Homo sapiens, UniProt P46098).
T2 sequence (P46098 24-478): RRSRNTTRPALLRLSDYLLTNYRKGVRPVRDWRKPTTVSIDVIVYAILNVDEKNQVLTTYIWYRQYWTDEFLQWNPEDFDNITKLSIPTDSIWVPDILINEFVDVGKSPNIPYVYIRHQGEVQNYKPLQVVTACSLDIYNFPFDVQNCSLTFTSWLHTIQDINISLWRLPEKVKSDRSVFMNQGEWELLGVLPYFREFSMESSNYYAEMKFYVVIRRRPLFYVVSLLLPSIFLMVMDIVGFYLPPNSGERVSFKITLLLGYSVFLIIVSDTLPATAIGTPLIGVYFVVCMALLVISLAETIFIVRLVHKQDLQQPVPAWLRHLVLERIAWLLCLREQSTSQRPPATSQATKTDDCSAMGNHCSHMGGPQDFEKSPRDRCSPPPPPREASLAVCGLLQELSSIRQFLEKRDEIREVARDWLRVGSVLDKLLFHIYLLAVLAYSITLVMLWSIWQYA
The experiment in a line: Whole-cell patch-clamp on CHO cells expressing homomeric 5HT3A receptors. The class given is cell-based. The settings on record: trans or cis‐configuration. A digest of the protocol:
as §1

The target of the next experiment is GABA ρ1 P2′S receptors (Homo sapiens, UniProt P24046, P315S). The experiment in a line: Whole-cell patch-clamp on CHO cells expressing mutant ρ1 P2′S receptors. It is filed as cell-based. The settings on record: 100 μM Azo-NZ1, 10 μM GABA, visible light.
The test system of experiment [1] is GABAergic eIPSCs in dentate gyrus granule cells. As to the kind of experiment: Evoked GABAergic postsynaptic currents. The note with it: for suppression of eIPSCs amplitude to: n = 5. It is filed as cell-based, mice. The procedure, abridged:
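Hippocampal slices (coronal) from 3–4-week-old ICR outbred mice of both sexes, recovered ≥1 hr at room temperature and superfused with oxygenated aCSF at 32–34°C. Whole-cell recordings from dentate granule cells at Vh 0 mV. eIPSCs were evoked every 10 s from a theta-glass electrode placed 100–200 μm away. Protocol: 20–30 control events, then test compound in aCSF for 5–10 min, perfusate illuminated at 365 nm then 455 nm for 3–5 min each.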

The next experiment has as its target ρ2 GABAC receptors (Homo sapiens, UniProt P28476). The experiment in a line: Whole-cell patch-clamp on CHO cells expressing homomeric ρ2 GABAC receptors. It is filed as cell-based. The procedure, abridged:
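ρ2 receptors were expressed in CHO-K1 cells by cDNA transfection with GFP; whole-cell recordings were made 24–72 hr later at 20–25°C using fast solution exchange. […] Test compound inhibition of GABA-evoked currents was measured at Vh −30 and +30 mV and normalised to the current just before compound application; mean ± SEM.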

In a further experiment the target is T3, α1 glycine receptors (Homo sapiens, UniProt P23415).
T3 sequence (P23415 29-457): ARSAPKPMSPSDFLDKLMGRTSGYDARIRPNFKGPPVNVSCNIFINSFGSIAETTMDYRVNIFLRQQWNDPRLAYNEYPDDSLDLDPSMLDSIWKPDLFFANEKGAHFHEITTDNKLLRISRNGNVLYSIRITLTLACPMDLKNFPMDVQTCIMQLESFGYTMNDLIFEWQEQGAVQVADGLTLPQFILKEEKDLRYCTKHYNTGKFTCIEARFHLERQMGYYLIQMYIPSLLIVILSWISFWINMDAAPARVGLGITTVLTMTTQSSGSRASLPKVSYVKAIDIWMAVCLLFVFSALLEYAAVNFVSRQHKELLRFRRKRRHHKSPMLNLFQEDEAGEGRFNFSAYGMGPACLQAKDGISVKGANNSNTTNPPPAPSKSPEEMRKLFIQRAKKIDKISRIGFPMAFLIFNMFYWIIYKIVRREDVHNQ
The experiment in a line: Whole-cell patch-clamp on CHO cells expressing α1 glycine receptors. It is filed as cell-based. The note with it: 50 μM, glycine 30 μM, Vh −30 mV. A digest of the protocol:
as §1

The next experiment addresses ρ2 mutant S2′G receptors (Homo sapiens, UniProt P28476, S295G). The experiment in a line: Whole-cell patch-clamp on CHO cells expressing mutant ρ2 S2′G receptors. The class given is cell-based. A digest of the protocol: as §1

α1/β2/γ2 GABAA receptors, sequence (P14867 28-456): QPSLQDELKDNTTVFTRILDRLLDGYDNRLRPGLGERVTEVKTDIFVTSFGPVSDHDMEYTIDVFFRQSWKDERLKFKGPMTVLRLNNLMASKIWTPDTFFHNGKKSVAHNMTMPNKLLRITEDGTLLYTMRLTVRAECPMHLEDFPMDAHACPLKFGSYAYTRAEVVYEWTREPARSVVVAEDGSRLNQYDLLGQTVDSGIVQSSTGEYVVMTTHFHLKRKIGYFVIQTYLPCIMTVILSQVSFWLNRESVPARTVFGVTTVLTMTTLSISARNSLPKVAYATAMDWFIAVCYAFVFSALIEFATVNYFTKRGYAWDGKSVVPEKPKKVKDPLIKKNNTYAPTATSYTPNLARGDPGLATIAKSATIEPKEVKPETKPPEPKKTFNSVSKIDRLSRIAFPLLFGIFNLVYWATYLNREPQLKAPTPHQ
α1/β2/γ2 GABAA receptors, sequence (P47870 25-512 limits assumed): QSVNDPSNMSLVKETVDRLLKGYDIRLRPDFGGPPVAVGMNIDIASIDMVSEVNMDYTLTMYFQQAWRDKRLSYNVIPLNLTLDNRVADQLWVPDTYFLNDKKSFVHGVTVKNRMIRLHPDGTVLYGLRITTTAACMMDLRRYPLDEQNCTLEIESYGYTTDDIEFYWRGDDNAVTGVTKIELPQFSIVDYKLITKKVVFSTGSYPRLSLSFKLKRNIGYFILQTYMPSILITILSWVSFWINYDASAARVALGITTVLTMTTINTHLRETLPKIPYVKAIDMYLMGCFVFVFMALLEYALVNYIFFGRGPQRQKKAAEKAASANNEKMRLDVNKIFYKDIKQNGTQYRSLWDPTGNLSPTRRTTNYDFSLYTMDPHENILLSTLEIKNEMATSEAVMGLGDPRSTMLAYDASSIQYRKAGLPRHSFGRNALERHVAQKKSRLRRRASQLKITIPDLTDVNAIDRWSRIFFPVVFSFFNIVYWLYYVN
α1/β2/γ2 GABAA receptors, sequence (P18507 40-467 isoform P18507-1 limits assumed): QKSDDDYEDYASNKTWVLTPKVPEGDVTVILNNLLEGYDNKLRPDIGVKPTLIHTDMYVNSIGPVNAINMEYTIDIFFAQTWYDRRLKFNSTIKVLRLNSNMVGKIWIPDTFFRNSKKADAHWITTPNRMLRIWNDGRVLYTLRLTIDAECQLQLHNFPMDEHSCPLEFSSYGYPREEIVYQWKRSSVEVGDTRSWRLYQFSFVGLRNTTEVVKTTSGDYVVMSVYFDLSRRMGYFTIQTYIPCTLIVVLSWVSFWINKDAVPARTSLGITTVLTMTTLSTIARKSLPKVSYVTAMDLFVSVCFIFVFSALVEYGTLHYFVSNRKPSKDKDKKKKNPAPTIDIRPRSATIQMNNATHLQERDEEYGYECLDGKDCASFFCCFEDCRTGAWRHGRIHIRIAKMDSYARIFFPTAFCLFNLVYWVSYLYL
ρ2 mutant S2′G receptors, sequence (P28476 21-465 S295G): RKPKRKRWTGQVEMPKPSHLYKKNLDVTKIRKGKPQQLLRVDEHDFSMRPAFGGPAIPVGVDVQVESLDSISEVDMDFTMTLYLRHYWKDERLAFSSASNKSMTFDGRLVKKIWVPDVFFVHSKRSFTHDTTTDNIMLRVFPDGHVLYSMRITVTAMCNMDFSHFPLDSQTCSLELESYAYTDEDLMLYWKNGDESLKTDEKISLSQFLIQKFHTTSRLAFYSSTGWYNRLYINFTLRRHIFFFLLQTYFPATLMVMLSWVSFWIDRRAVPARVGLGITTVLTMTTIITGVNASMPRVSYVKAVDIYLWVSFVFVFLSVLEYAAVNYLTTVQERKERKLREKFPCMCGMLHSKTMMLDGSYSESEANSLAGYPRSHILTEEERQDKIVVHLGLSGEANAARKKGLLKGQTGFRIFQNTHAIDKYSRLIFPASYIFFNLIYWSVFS
ρ2 GABAC receptors, sequence (P28476 21-465): as the sequence (P28476 21-465 S295G) above, with G275S counted along it
GABA ρ1 P2′S receptors, sequence (P24046 22-479 P315S): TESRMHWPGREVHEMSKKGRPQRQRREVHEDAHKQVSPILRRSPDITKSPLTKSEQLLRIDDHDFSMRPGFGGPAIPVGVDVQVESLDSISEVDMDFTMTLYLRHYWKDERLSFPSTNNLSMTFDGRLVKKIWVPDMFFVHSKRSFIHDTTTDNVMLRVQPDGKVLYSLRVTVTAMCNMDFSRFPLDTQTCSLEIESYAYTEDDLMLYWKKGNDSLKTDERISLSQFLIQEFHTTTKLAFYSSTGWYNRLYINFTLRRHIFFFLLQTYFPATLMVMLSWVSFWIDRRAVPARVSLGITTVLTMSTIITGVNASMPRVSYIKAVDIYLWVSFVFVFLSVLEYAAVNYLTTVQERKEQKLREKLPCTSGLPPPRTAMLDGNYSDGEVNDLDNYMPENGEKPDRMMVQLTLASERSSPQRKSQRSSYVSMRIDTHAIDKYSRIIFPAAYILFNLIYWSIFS
ρ1 GABAC receptors, sequence (P24046 22-479): as the sequence (P24046 22-479 P315S) above, with S294P counted along it

For the molecule `O=C1CN=C(c2ccccc2)c2cc(/N=N/c3ccc(S(=O)(=O)O)cc3)ccc2N1` [Azo‐NZ1, (E)‐4‐((2‐oxo‐5‐phenyl‐2,3‐dihydro‐1H‐benzo[e][1,4]diazepin‐7‐yl)diazenyl)benzenesulfonic acid], the “current amplitude under UV illumination” value on α2 glycine receptors (UV illumination) is 95 ± 7%. Besides, the “current amplitude decreased to” value at α2 glycine receptors (visible light) turned out to be 23 ± 3%. The IC50 against α1/β2/γ2 GABAA receptors worked out at 67 ± 5 µM; on ρ2 GABAC receptors, 128 ± 25 µM. The “decrease of currents induced by GABA (ramp protocol)” value on α1/β2/γ2 GABAA receptors (+60 mV) stood at 76 ± 5%; on α1/β2/γ2 GABAA receptors (−60 mV), 40 ± 4%. Besides, the “effect at saturating GABA compared with 5 μM GABA” value at α1/β2/γ2 GABAA receptors (50 μM Azo-NZ1 co-applied with 300 μM GABA, Vhold −30 mV) was “even stronger inhibitory effect”. Also, the “decrease of amplitude of GABA-induced currents” value at α1/β2/γ2 GABAA receptors (+30 mV) came to 78%; on α1/β2/γ2 GABAA receptors (−30 mV), 51%. For the same molecule, the “effect on GABA-induced currents” value is “did not produce effect” on α1/β2/γ2 GABAA receptors (Azo-NZ1 0.5–1 μM, 5 μM GABA) and “inhibited currents” on GABA ρ1 P2′S receptors. Besides, the “effect on receptor activity” value at ρ1 GABAC receptors is “did not alter the activity”. In addition, at 5‐HT3A receptors, the “interaction with 5‐HT3A receptors” value is reported as “did not interact in a specific manner”. In addition, the “suppression of eIPSCs amplitude to” value in experiment [1] (100 μM Azo-NZ1, blue light, Vh 0 mV) came out at 58.6 ± 3.3%; in experiment [1] (200 μM Azo-NZ1, blue light, Vh 0 mV), 25.2 ± 6.0%. In [1] (single neuron, 100 μM Azo-NZ1, Vh 0 mV, control aCSF 156.9 ± 4.5 pA), the “amplitude of eIPSCs” value turned out to be 100.6 ± 3.2 pA. The “current amplitude reduced to” value is recorded as 73 ± 2% on α1 glycine receptors (UV illumination) and 86 ± 3% at α1 glycine receptors (visible light (trans), n = 4). For the same molecule, the UV effect entry at ρ2 mutant S2′G receptors (UV illumination in presence of Azo-NZ1) is reported as “virtually absent”. Also, at ρ2 mutant S2′G receptors (upon application of Azo-NZ1, n = 5), the “decrease of current amplitude” value came to 14 ± 2%.
For the molecule `CN1CCc2cc3c(cc2[C@H]1[C@@H]1OC(=O)c2c1ccc1c2OCO1)OCO3` [Bicuculline, bicuculline, reference compound], the “effect on eIPSCs” value in [1] (bicuculline 10 μM, Vh 0 mV) was “complete inhibition”.
For `CN1C(=O)CN=C(c2ccccc2)c2cc(Cl)ccc21` [Diazepam, diazepam, reference compound], at α1/β2/γ2 GABAA receptors (diazepam 10 μM co-applied with non-saturating GABA (5 μM), Vh −30 mV), the “effect on GABA-induced current amplitude” value was “increase in the current amplitude”.
